Bioassay records from PubChem.
The list is not random: actives were taken first. Their share in the collection is about 5.4%.
CSC inhib: blocks cancer stem cells. inhibition, % at 7.5 µM. AID 2717. cancer stem cell-like cells viability, luminescence. hit rate 1.1% among 300,000; in the data active = inhibition above about 75%; inconclusive = no clear call, values can overlap the other calls; tested in HMLE shEcad cells
aSyn 5UTR inh: 5' untranslated region of α-synuclein, MLPCN primary screen; alpha-synuclein 5'UTR reporter, inhibitor activity; inhibition, % (tested at 7.5 µM); hit rate 0.82% among 300,000; AID 1813; in the data active = inhibition above about 60%; inconclusive = no clear call, values can overlap the other calls;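 also: H4 neuroglioblastoma cells stably carrying SNCA 5'UTR luciferase fusion; 0% = DMSO wells and 100% = positive control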
T cruzi inh: blocks replication of Trypanosoma cruzi. inhibition, % (concentration not given with the values). hit rate 1.4% among 300,000. AID 1885. T. cruzi beta-gal in NIH3T3, luminescence, 90 h;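 active = mean inhibition across valid replicates above about 55%, limit read from the data; inconclusive = mean below that limit but half or more replicates reach it; inactive = mean below it, under half of replicates reach it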;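 also: signal also drops with host cell toxicity which is not excluded here; 0% = plate median of DMSO wells and 100% = zero luminescence signal; higher percent means less beta-gal luminescence so fewer parasites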
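assay system = mouse NIH/3T3 fibroblasts infected with β-gal-expressing T. cruzi Tulahuen C4 | input = 5,000 NIH/3T3 host cells per well | buffer or medium = DMEM plus 2% FBS | timing = 3 h host attachment, then at least 90 h co-culture | measured by = GalScreen luminescence, 60 min | evaluation = luminescence reflecting intracellular parasite burden, expressed as percent inhibition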
SKKanGAS inh: blocks kanamycin growth of S. pyogenes SKKanGAS strain | BacTiter-Glo, 6 h | inhibition, % at 7.5 µM | hit rate 1.3% among 300,000 | AID 1662;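 active = mean replicate score, as percent of positive control median, at least 50; inconclusive = mean below 50 but one replicate at or above 50; inactive = mean and every replicate below 50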;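 also: strain carries kanamycin resistance gene driven by streptokinase promoter and grows in 40 µg/ml kanamycin; loss of luminescence reflects streptokinase promoter inhibition or plain growth inhibition; 0% = median of DMSO wells and 100% = positive control at its reference dose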
Mdm2 MdmX PPI: inhibitors of human Mdm2/MdmX interaction. hit rate 3% among 330,000. O15151+Q00987. SaOS-2 split-luciferase Mdm2/MdmX complementation, luminescence. inhibition, % at 8 µM;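 active = inhibition of at least 50% at 8 µM in the primary screen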
Target sequence (O15151 whole entry, looked up): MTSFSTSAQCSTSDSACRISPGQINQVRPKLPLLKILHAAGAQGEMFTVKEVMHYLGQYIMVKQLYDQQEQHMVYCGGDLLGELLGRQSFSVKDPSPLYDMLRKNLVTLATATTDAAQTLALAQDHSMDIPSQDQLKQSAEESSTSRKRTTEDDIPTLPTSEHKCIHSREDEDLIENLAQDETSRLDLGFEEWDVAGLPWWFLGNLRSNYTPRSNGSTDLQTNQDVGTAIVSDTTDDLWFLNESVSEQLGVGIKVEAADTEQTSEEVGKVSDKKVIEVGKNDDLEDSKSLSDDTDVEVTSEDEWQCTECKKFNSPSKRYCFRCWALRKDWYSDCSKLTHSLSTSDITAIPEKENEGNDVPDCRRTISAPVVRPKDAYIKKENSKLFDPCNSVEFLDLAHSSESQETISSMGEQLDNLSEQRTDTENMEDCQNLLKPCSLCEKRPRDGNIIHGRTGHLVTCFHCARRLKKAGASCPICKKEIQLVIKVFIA
Target sequence (Q00987 whole entry, looked up): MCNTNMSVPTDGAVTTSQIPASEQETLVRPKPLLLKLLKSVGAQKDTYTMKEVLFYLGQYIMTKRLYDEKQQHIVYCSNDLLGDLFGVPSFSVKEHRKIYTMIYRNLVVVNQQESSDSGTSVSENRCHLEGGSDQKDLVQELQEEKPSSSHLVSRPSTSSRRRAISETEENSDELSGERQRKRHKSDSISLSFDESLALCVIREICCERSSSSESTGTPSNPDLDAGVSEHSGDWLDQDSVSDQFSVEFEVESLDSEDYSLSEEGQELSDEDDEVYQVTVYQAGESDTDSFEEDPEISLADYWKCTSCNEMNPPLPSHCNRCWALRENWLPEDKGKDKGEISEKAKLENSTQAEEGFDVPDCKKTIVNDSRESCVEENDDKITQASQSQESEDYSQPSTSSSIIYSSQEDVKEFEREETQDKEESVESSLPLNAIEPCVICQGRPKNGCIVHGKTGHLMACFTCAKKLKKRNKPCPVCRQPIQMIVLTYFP
Numbers without * were called inactive; ? = inconclusive; nt = no result given.

SMILES | CSC inhib | aSyn 5UTR inh | T cruzi inh | SKKanGAS inh | Mdm2 MdmX PPI
COc1ccccc1OCC(=O)N/N=C/C=C/c1ccc([N+](=O)[O-])o1 | 6 | -54 | 58* | -18 | 16
CN(CC(=O)O/N=C(\N)c1ccc([N+](=O)[O-])cc1)S(=O)(=O)c1ccc2ccccc2c1 | 9 | -25 | 5 | 4 | 10
CN(c1ccccc1)S(=O)(=O)c1ccc(C(=O)NCc2ccccc2F)cc1 | -5 | nt | nt | nt | -10
CC(O)CNCCNCc1c(OCc2ccccc2)ccc2ccccc12 (configuration not stated) | 13 | -21 | 22 | -5 | 31
O=S(=O)(c1ccc(NC(=S)NCc2cccnc2)cc1)N1CCCCC1 | 139* | 86* | -31 | 1 | 6
Cc1ccsc1/C=N/n1c(-c2ccncc2)n[nH]c1=S | 1 | 17 | 6 | 0 | 3
COc1c(Cl)cc(Cl)cc1C(=O)Nc1ccc(CN2CCCCC2)cc1 | 72 | -33 | 56* | 4 | 6
COc1cc2c(cc1OC)-c1cc(NC3CCCCCCC3)nc(=O)n1CC2 | nt | 70* | 33 | 10 | 36
COc1ccc(NC(=O)Cn2nnc(C(=O)NCc3ccc4c(c3)OCO4)c2N)cc1 | 2 | -10 | 6 | 7 | 42
CC(=O)c1cccc(NC(=O)c2cccc3ccccc23)c1 | -2 | 2 | -1 | -5 | 18
CCOC(=O)C1(CCOc2ccccc2)CCN(Cc2ccc(OC)c(COC)c2)CC1 | nt | -19 | 32 | -3 | 21
Cc1cccc(Nc2nc(NCc3ccco3)c3ccccc3n2)c1 | 113* | -9 | 52 | 19 | nt
OCCN1CCN(c2nc(NCc3ccco3)c3ccccc3n2)CC1 | -11 | -15 | 12 | -7 | 19
CC(CCc1ccccc1)NC(=O)C(C)OC(=O)c1ccco1 (configuration not stated) | 29 | -2 | -1 | -7 | 26
O=C1N[C@@H](Cc2ccccc2)C(=O)N2[C@@H]3N(S(=O)(=O)c4ccccc4)c4ccccc4[C@]3(Br)C[C@@H]12 | -21 | -7 | 11 | 6 | -18
CCCCn1nc(C(=O)Nc2nc3c(s2)CCCC3)c2ccccc2c1=O | 41 | 28 | 56* | 8 | 42
CC(C)(c1ccccc1)c1ccc(OCCCN2CCNCC2)cc1 | 80* | -42 | 64* | -10 | 47
Cc1ccccc1CNc1ccc(C(CC(N)=O)NC(=O)c2ccc(Br)cc2)cc1[N+](=O)[O-] (configuration not stated) | 111* | 20 | 24 | 20 | 3
COc1ccc(CCNCc2cc(C)n(-c3ccc(OC)cc3)c2C)cc1 | 20 | 0 | 65* | -8 | 2
C=C(C)Cn1c(SCC#N)nc2ccccc2c1=O | 7 | 23 | -8 | 16 | 10
Cc1ncc(CO)c(/C=N/NC(=O)c2ccc(O)cc2)c1O | 4 | 14 | -5 | -5 | -34
CN(C)CCCNC(=O)C1(O)c2cc(Br)ccc2NC(=O)N1c1ccc(Cl)cc1 (configuration not stated) | -9 | 2 | -1 | -2 | 0
Cc1cc(-c2csc3nc[nH]c(=S)c23)cc(C)c1C | 104* | 2 | 1 | 92* | 40
O=C(Nc1nc(-c2cccs2)c(-c2ccccc2)s1)c1ccco1 | 12 | -48 | 1 | 52* | 21
Cc1cccc(CN2C(=O)[C@@H]3Cc4c([nH]c5ccccc45)C(C)(C)N3C2=O)c1 | 76* | -4 | 17 | 19 | 24
SMILES | CSC inhib | aSyn 5UTR inh | T cruzi inh | SKKanGAS inh | Mdm2 MdmX PPI
Cn1c(Sc2ccccc2Cl)c(C=O)c2ccccc21 | 16 | 39 | nt | 57* | 24
Brc1ccc(-c2cn3c(n2)CCc2ccc4cccnc4c2-3)cc1 | 33 | -10 | 5 | 76* | 19
CCOC(=O)c1ccc([N+](=O)[O-])c(CS(=O)(=O)c2ccc(Cl)cc2)c1 | -1 | 3 | 35 | 0 | -5
COc1cccc(CN2CCN(Cc3c(C)nn(C(C)C)c3C)CC2CCO)c1 (configuration not stated) | -1 | 24 | 71* | 0 | -1
CN(CCN(C)C(=O)c1[nH]cnc1C(=O)Nc1ccccc1)C(=O)c1[nH]cnc1C(=O)Nc1ccccc1 | -19 | nt | nt | nt | 13
O=C(NC1CCS(=O)(=O)C1)Oc1ccc(Cl)cc1 (configuration not stated) | -2 | 11 | -8 | 8 | 6
CCOC(=O)N1CCN(CC(=O)Nc2cc(OCC)ccc2OCC)CC1 | nt | nt | nt | nt | 39
CCOC(=O)c1c(N)sc(C(O)(C(F)(F)F)C(F)(F)F)c1-c1ccc(Cl)cc1 | -18 | 32 | 7 | 76* | 0
CC(C)C(C(=O)Nc1ccncc1)c1ccc(Cl)cc1 (configuration not stated) | 9 | 32 | 27 | -3 | 39
S=C(NCCSCc1ccc(Cl)cc1Cl)Nc1ccccc1 | 53 | 0 | -21 | 56* | 25
COc1cccc(C(Nc2ccccn2)c2c(NC(=O)c3ccco3)sc(C)c2C)c1 (configuration not stated) | 19 | 0 | 59* | 5 | 11
CC1(C)N=C(N)NC(Nc2ccccc2)=N1 | -15 | 5 | -5 | 64* | 5
COc1ccc(/C=N/Nc2nccnc2Cl)c(OC)c1 | -1 | -111 | 10 | -6 | -15
O=S(=O)(NCC(Nc1ccc(Cl)cc1)c1ccccc1)c1ccccc1 (configuration not stated) | 63 | 24 | 8 | 16 | 17
CCN1C(=O)C(F)(CC)C(=O)c2ccccc21 (configuration not stated) | -2 | 22 | -2 | 2 | -5
CCOCCCNC(=O)c1ccc(Cn2c(=S)[nH]c3c([nH]c4ccc(OC)cc43)c2=O)cc1 | 9 | 25 | 2 | 1 | -21
O=[N+]([O-])c1ccc(OCCN2CCNCC2)cc1 | 7 | 6 | 58* | 3 | -7
CCOc1ccc(CNS(=O)(=O)c2cc(-c3cc(C)no3)ccc2OC)cc1OC | 13 | -4 | -13 | -10 | 5
Cc1ccccc1OCC(=O)NCC(=O)N/N=C/c1ccc(Br)o1 | -1 | 4 | 37 | -14 | -27
O=[N+]([O-])c1ccc(S(=O)(=O)NCC(c2ccco2)N2CCc3ccccc3C2)cc1 (configuration not stated) | 0 | 7 | 61* | 6 | -12
CC(C(=O)NC1C(=O)N2C(C(=O)O)=C(CSc3nnnn3C)CSC12)n1cc(Cl)cn1 (configuration not stated) | -6 | 6 | 4 | 105* | -6
O=C(NCCCN1CCOCC1)C(=O)N/N=C/c1c2ccccc2cc2ccccc12 | 43 | 67* | 9 | 0 | 1
COc1ccc(/C=C/C(=O)NC(=S)NNC(=O)Cc2cccs2)cc1 | 40 | -46 | 15 | 109* | 14
COc1cc2c(cc1NC(=O)CSc1nc3ccccc3[nH]1)oc1ccccc12 | 80* | 10 | 32 | 6 | 14
COc1cc(C(=O)NNC(=S)NC(=O)c2ccccc2C)cc(OC)c1OC | 13 | -3 | -5 | 60* | 23
SMILES | CSC inhib | aSyn 5UTR inh | T cruzi inh | SKKanGAS inh | Mdm2 MdmX PPI
COc1ccc(N2CC(C(=O)N[C@@H](C)C(=O)NCc3ccccc3OC)CC2=O)cc1 (some centres not stated) | -7 | 11 | 3 | -5 | 13
COc1ccc(OCc2cccc(C(=O)Nc3ccc(CN4CCCCC4)cc3)c2)cc1 | 47 | -112 | 31 | -6 | 37
COc1ccc(C(=O)NC(=S)Nc2nc(-c3ccc(OC)c(Br)c3)cs2)cc1Br | 27 | -50 | 26 | 1 | 21
COc1ccc(N2CCN(C3CC(=O)NC3=O)CC2)cc1 (configuration not stated) | 0 | 6 | -7 | 15 | 6
CCOc1ccc(-c2cc3cc(OC)c(OC)cc3c(C)n2)cc1 | -13 | -30 | -1 | 7 | 2
N#Cc1nc(-c2ccc(OCc3ccccc3Cl)cc2)oc1NCCCn1ccnc1 | 94* | -65 | 37 | 74* | 39
